Laboratory results taken from ChEMBL document CHEMBL3045292, “Synthesis and herbicidal activity of 2-(7-fluoro-3-oxo- 3,4-dihydro-2H-benzo[b][1,4]oxazin-6-yl)isoindoline-1,3-diones” (J Agric Food Chem, 2005).

How the values were obtained:
[1] = tested on: Zea mays; assay: (§1) Phytotoxicity against Zea mays (maize) assessed as growth inhibition at 150 g/ha pre-emergence treatment measured after 15 days by crop-selectivity assay; assay type: organism-based; details: in vivo, other, 360 h
Summary of the method: (§2)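 Compounds were formulated as 100 g/L emulsifiable concentrates, with DMF as solvent and Tween-80 as emulsifier, then diluted in water to the required rate. They were sprayed on pot-grown plants in a greenhouse, in clay soil (pH 6.5, 1.6% organic matter, 37.3% clay, CEC 12.1 cmol/kg). Untreated and DMF-treated plants served as controls. Percent growth inhibition was scored visually 15 days after treatment.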

[2] = tested on: Oryza sativa; assay: (§3) Phytotoxicity against Oryza sativa (rice) assessed as growth inhibition at 7.5 g/ha post-emergence treatment measured after 15 days by crop-selectivity assay; assay type: organism-based; details: in vivo, other, 360 h
[3] = tested on: Triticum aestivum; assay: (§4) Phytotoxicity against Triticum aestivum (wheat) assessed as growth inhibition at 30 g/ha pre-emergence treatment measured after 15 days by crop-selectivity assay; assay type: organism-based; details: in vivo, other, 360 h; summary of the method: as §2
[4] = tested on: Chenopodium album; assay: Herbicidal activity against fat hen Chenopodium album assessed as weed growth inhibition at 75 g/ha post-emergence treatment […]; assay type: functional; details: read-out: GI
Summary of the method: (§5)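 Pot-grown plants in the greenhouse, in clay soil (pH 6.5, 1.6% organic matter, 37.3% clay, CEC 12.1 cmol/kg). Compound was made up as a 100 g/L emulsified concentrate (DMF, Tween-80), diluted in water and sprayed at 75 g ai/ha. Pre-emergence spraying was 24 h after sowing; post-emergence at two-leaf (dicots) or one-leaf (monocots) stage. Untreated and DMF controls. Percent growth inhibition scored visually 15 days post-treatment.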

[5] = Phytotoxicity against Triticum aestivum (wheat) assessed as growth inhibition at 150 g/ha pre-emergence treatment measured after 15 days by crop-selectivity assay; assay type: organism-based; details: in vivo, read-out: GI
[6] = Phytotoxicity against Glycine max (soybean) assessed as growth inhibition at 150 g/ha pre-emergence treatment measured after 15 days by crop-selectivity assay; assay type: organism-based; details: in vivo, read-out: GI
[7] = tested on: Triticum aestivum; assay: (§6) Phytotoxicity against Triticum aestivum (wheat) assessed as growth inhibition at 15 g/ha post-emergence treatment measured after 15 days by crop-selectivity assay; assay type: organism-based; details: in vivo, other, 360 h
[8] = tested on: Abutilon theophrasti; assay: Herbicidal activity against Abutilon theophrasti (velvetleaf) assessed as weed growth inhibition at 75 g/ha post-emergence treatment […]; assay type: functional; details: read-out: GI; summary of the method: as §5
[9] = tested on: Triticum aestivum; assay: (§7) Phytotoxicity against Triticum aestivum (wheat) assessed as growth inhibition at 7.5 g/ha post-emergence treatment measured after 15 days by crop-selectivity assay; assay type: organism-based; details: in vivo, other, 360 h; summary of the method: as §2
[10] = tested on: Setaria viridis; assay: Herbicidal activity against Setaria viridis (green foxtail) assessed as weed growth inhibition at 75 g/ha pre-emergence treatment […]; assay type: functional; details: read-out: GI; summary of the method: as §5
[11] = tested on: Zea mays; assay: (§8) Phytotoxicity against Zea mays (maize) assessed as growth inhibition at 75 g/ha pre-emergence treatment measured after 15 days by crop-selectivity assay; assay type: organism-based; details: in vivo, other, 360 h; summary of the method: as §2
[12] = tested on: Triticum aestivum; assay: (§9) Phytotoxicity against Triticum aestivum (wheat) assessed as growth inhibition at 30 g/ha post-emergence treatment measured after 15 days by crop-selectivity assay; assay type: organism-based; details: in vivo, other, 360 h
[13] = tested on: Amaranthus blitum; assay: Herbicidal activity against Amaranthus blitum assessed as weed growth inhibition at 75 g/ha post-emergence treatment […]; assay type: functional; details: read-out: GI; summary of the method: as §5
[14] = Phytotoxicity against Brassica rapa subsp. oleifera assessed as growth inhibition at 30 g/ha pre-emergence treatment measured after 15 days by crop-selectivity assay; assay type: organism-based; details: in vivo, read-out: GI
[15] = Phytotoxicity against Brassica rapa subsp. oleifera assessed as growth inhibition at 30 g/ha post-emergence treatment measured after 15 days by crop-selectivity assay; assay type: organism-based; details: in vivo, read-out: GI
[16] = tested on: Oryza sativa; assay: (§10) Phytotoxicity against Oryza sativa (rice) assessed as growth inhibition at 7.5 g/ha pre-emergence treatment measured after 15 days by crop-selectivity assay; assay type: organism-based; details: in vivo, other, 360 h
[17] = tested on: Gossypium; assay: Phytotoxicity against Gossypium (cotton) assessed as growth inhibition at 150 g/ha pre-emergence treatment measured after 15 days by crop-selectivity assay; assay type: organism-based; details: in vivo, other, 360 h
[18] = tested on: Glycine max; assay: Phytotoxicity against Glycine max (soybean) assessed as growth inhibition at 30 g/ha pre-emergence treatment measured after 15 days by crop-selectivity assay; assay type: organism-based; details: in vivo, other, 360 h
[19] = tested on: Digitaria sanguinalis; assay: Herbicidal activity against crabgrass Digitaria sanguinalis(hairy crabgrass) assessed as weed growth inhibition at 75 g/ha pre-emergence treatment […]; assay type: functional; details: read-out: GI; summary of the method: as §5
[20] = tested on: Triticum aestivum; assay: (§11) Phytotoxicity against Triticum aestivum (wheat) assessed as growth inhibition at 15 g/ha pre-emergence treatment measured after 15 days by crop-selectivity assay; assay type: organism-based; details: in vivo, other, 360 h
[21] = tested on: Abutilon theophrasti; assay: Herbicidal activity against Abutilon theophrasti (velvetleaf) assessed as weed growth inhibition at 75 g/ha pre-emergence treatment […]; assay type: functional; details: read-out: GI; summary of the method: as §5
[22] = tested on: Triticum aestivum; assay: Phytotoxicity against Triticum aestivum (wheat) assessed as growth inhibition at 7.5 g/ha pre-emergence treatment measured after 15 days by crop-selectivity assay; assay type: organism-based; details: in vivo, other, 360 h; summary of the method: as §2
[23] = tested on: Glycine max; assay: (§12) Phytotoxicity against Glycine max (soybean) assessed as growth inhibition at 75 g/ha pre-emergence treatment measured after 15 days by crop-selectivity assay; assay type: organism-based; details: in vivo, other, 360 h
[24] = as §1; assay type: organism-based; details: in vivo, 150 g/ha, read-out: GI; summary of the method: as §2
[25] = as §3; assay type: organism-based; details: in vivo, 7.5 g/ha, read-out: GI
[26] = as §4; assay type: organism-based; details: in vivo, 30 g/ha, read-out: GI; summary of the method: as §2
[27] = as §6; assay type: organism-based; details: in vivo, 15 g/ha, read-out: GI
[28] = as §7; assay type: organism-based; details: in vivo, 7.5 g/ha, read-out: GI; summary of the method: as §2
[29] = as §8; assay type: organism-based; details: in vivo, 75 g/ha, read-out: GI; summary of the method: as §2
[30] = as §9; assay type: organism-based; details: in vivo, 30 g/ha, read-out: GI
[31] = as §10; assay type: organism-based; details: in vivo, 7.5 g/ha, read-out: GI
[32] = as §11; assay type: organism-based; details: in vivo, 15 g/ha, read-out: GI
[33] = as §12; assay type: organism-based; details: in vivo, 75 g/ha, read-out: GI

| Structure (SMILES) | inhibition of growth at 75 g/ha [4] | inhibition at 360 h [5] | inhibition at 360 h [6] | inhibition of growth at 75 g/ha [8] | inhibition of growth at 75 g/ha [10] | inhibition of growth at 75 g/ha [13] | inhibition at 360 h [14] | inhibition at 360 h [15] | growth inhibition (GI) [17] | growth inhibition (GI) [18] | inhibition of growth at 75 g/ha [19] | inhibition of growth at 75 g/ha [21] | growth inhibition (GI) [22] | other results |
| --- | --- | --- | --- | --- | --- | --- | --- | --- | --- | --- | --- | --- | --- | --- |
| C#CCN1C(=O)COc2cc(F)c(N3C(=O)c4ccc(F)cc4C3=O)cc21 | > 80% | > 10% | > 10% | > 80% | > 80% | > 80% | > 10% | > 10% | Non-toxic | Non-toxic | > 80% | > 80% | Non-toxic | growth inhibition (GI) [1]: Non-toxic; growth inhibition (GI) [2]: Non-toxic; growth inhibition (GI) [3]: Non-toxic; growth inhibition (GI) [7]: Non-toxic; growth inhibition (GI) [9]: Non-toxic; growth inhibition (GI) [11]: Non-toxic; growth inhibition (GI) [12]: Non-toxic; growth inhibition (GI) [16]: Non-toxic; growth inhibition (GI) [20]: Non-toxic; growth inhibition (GI) [23]: Non-toxic |
| C#CCN1C(=O)COc2cc(F)c(N3C(=O)C4=C(CCCC4)C3=O)cc21 [FLUMIOXAZIN] | > 80% | > 10% | > 10% | > 80% | > 80% | > 80% | > 10% | > 10% | Non-toxic | Non-toxic | > 80% | > 80% | Non-toxic | inhibition at 360 h [24]: 1%; inhibition at 360 h [25]: > 10%; inhibition at 360 h [26]: > 10%; inhibition at 360 h [27]: > 10%; inhibition at 360 h [28]: > 10%; inhibition at 360 h [29]: 1%; inhibition at 360 h [30]: > 10%; inhibition at 360 h [31]: > 10%; inhibition at 360 h [32]: > 10%; inhibition at 360 h [33]: > 10% |
